B2AR ag: agonists of human beta-2 adrenergic receptor inducing internalization | P07550 | Am2.2-beta2AR cells, FAP receptor internalization, flow cytometry | response, % (test concentration not listed) | actives 0.43% (n = 340,000);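 active = response above a set limit, near 3 SD of response in nonfluorescent compounds, cut at about 42% in these data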
Dynein cargo inh: blocks dynein driven cargo transport along microtubules; z-score, hits read low; AID 1381; actives 0.47% (n = 220,000); 3617.4 mouse cells, GR-EGFP nuclear translocation imaging; test concentration mostly 20 µM; stimulated with dexamethasone, 1 µM; hits give low values;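 active = plate z-score of nuclear minus cytoplasmic receptor signal below a set negative limit, without overly bright fluorescence or cell loss, cut at about -3.5 in these data, passing the limit was not always enough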;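 also: z-score of nuclear minus cytoplasmic ring GR-EGFP intensity difference per well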
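Buffer or medium – tet-free medium with charcoal-stripped serum · Signal – automated 10x imaging of fixed Hoechst-stained cells · Also added – dexamethasone agonist, 1.0 µM final, for 30 min · Incubation – induction 48 h, compound 1 h, agonist 30 min · Read-out – GR-EGFP nuclear translocation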
CHOP inh: CHOP inhibition in unfolded protein response | inhibition, % at 10 µM | actives 3.8% (n = 220,000) | AID 2732 | CHO-K1 CHOP-promoter luciferase, tunicamycin-induced, 15-18 h;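 active = compounds that reduced the stress-induced luciferase reporter signal by more than about 70% of percent inhibition, limit read from the data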;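 also: 0% = tunicamycin plus vehicle and 100% = wells without tunicamycin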
UPR XBP1 act: adaptive UPR (XBP1) activation | CHO-XBP1 luciferase reporter, IRE1-XBP1 UPR activation, luminescence; percent of tunicamycin response, DMSO as zero | activation, % at 20 µM | actives 0.33% (n = 330,000) | AID 463104;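 active = versus positive control, 20 µM dose yields 30% or more activation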;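 also: 100% = tunicamycin at 10 µg/mL and 0% = DMSO only wells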
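Test system: CHO-XBP1 luciferase reporter cells | Buffer or medium: Serum-containing F12 medium, 10% FBS | Schedule: 6 h compound exposure at 37 °C, 5% CO2 | Detection: Steady-Glo luciferase glow luminescence, 10 min after reagent addition | Read-out basis: Activation, % of tunicamycin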
UPR CHOP act: activators of apoptotic arm of unfolded protein response (CHOP); activation, % at 10 µM; CHO-CHOP luciferase reporter, UPR activation, luminescence; percent of tunicamycin response over DMSO baseline; AID 449763; actives 0.34% (n = 330,000);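 active = at 10 µM dose, activation of 40% or more, normalized to positive control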;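 also: 100% = tunicamycin at 10 µg/mL and 0% = DMSO alone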
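Test system: CHO-CHOP cells, stable luciferase reporter of PERK-eIF2a-CHOP signalling | Quantity: 500 CHO-CHOP cells per well | Buffer or medium: F12 plus 10% serum | Compound dosing: 10 µM single point, 0.5% DMSO | Schedule: 6 h compound treatment, 37 °C | Signal: Luciferase luminescence | Control set: Tunicamycin high control, DMSO low control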
p-CIP stab down: p/CIP protein destabilization; Q05BA5; F442A p/CIP-EGFP cells, EGFP fluorescence, 16 h; decrease of EGFP signal, % at 10 µM; actives 0.01% (n = 290,000); AID 1984;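 active = EGFP signal decrease of at least 30% at 10 µM or well 3 SD below plate mean, unless failing retest; inactive = the rest, including hits failing retest or dose response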
Target sequence (Q05BA5 1-1403): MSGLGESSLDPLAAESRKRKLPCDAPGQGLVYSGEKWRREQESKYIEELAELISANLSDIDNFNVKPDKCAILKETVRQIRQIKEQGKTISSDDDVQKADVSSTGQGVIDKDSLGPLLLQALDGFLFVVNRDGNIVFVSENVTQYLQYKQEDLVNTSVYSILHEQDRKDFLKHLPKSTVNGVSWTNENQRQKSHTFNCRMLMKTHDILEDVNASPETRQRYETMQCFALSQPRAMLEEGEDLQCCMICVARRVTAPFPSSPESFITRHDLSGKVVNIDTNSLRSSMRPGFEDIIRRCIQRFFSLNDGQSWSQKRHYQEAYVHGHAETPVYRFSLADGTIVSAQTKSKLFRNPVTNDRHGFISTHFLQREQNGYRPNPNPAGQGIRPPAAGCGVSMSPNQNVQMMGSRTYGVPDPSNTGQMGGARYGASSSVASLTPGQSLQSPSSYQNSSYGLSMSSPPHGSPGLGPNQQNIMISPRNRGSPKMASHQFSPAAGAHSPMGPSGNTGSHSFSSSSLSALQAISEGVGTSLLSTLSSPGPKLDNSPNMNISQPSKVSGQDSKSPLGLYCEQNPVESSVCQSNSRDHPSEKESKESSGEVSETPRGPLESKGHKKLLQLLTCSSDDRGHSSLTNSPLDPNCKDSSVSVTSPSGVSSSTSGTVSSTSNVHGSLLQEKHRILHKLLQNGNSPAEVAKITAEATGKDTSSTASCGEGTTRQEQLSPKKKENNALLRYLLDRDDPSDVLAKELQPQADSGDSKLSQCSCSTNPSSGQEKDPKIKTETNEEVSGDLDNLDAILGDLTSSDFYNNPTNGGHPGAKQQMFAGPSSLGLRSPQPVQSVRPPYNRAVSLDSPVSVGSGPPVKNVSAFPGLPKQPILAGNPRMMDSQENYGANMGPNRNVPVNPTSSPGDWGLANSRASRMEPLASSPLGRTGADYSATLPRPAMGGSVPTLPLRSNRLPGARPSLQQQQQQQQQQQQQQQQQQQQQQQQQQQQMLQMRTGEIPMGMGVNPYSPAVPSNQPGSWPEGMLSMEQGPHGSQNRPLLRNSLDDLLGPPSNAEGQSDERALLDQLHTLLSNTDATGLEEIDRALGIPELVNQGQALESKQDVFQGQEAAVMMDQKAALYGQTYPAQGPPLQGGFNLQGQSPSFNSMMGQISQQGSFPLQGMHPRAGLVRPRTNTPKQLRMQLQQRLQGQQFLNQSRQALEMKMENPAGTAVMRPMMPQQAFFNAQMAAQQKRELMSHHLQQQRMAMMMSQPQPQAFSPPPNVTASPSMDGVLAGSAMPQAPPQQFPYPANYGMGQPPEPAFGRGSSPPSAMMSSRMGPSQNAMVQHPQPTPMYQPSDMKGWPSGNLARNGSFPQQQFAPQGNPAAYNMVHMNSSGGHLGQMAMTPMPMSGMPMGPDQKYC
An asterisk follows results filed as active; nt = no result shown; ! = not active in a repeat. Only a selection was taken, and hits are over-represented in it overall.

SMILES	B2AR ag	Dynein cargo inh	CHOP inh	UPR XBP1 act	UPR CHOP act	p-CIP stab down
Cc1ccc(C(=O)NNC(=O)c2cccc(Br)c2)cc1	0	nt	nt	0	3	1
CCN1CCN(c2cc(C)c3cc(NC(=S)N4CCN(c5ccccc5)CC4)ccc3n2)CC1	8	-0.55	20	1	4	6
O=C(c1ccc(COc2ccccc2Cl)o1)N1CCN(Cc2ccc3c(c2)OCO3)CC1	2	-0.057	73*!	-2	-1	-6
Cn1cnnc1SCc1ccc(C(=O)N=Nc2c(O)n(Cc3ccc(Cl)cc3)c3ccccc23)cc1	7	-0.91	30	17	10	-15
CCC(=O)c1ccc(N2CCN(C(=O)c3ccc(Br)cc3)CC2)c(F)c1	-14	0.34	85*	-5	-2	-15
O=C(Nc1cccc(C(F)(F)F)c1)NC1CCCCC1	-5	-0.4	87*	-8	1	0
Cc1csc(NC(=O)CSc2nc(=O)[nH]c3c2CCCC3)n1	-20	nt	nt	-1	1	5
CCCCn1c(N)c(N(CCC(C)C)C(=O)c2sc3nc4n(c(=O)c3c2C)CCC4)c(=O)[nH]c1=O	-8	nt	nt	-2	0	-6
Cc1ccc(S(=O)(=O)N/N=C/c2ccc(OS(=O)(=O)c3ccc(C)c([N+](=O)[O-])c3)cc2)cc1	5	0.72	80*	-1	3	-2
Cc1ccc(-c2nnn(CC(=O)N(c3ccccc3)C(C(=O)NC3CCCC3)c3ccco3)n2)o1 (stereo unspecified)	1	1.8	94*	0	2	-7
CCCC(O)(c1ccc(Cl)cc1)C(CN1CCOCC1)c1ccccc1 (stereo unspecified)	11	-0.29	90*	0	0	-3
CC(C)(C)c1nc2ccccc2c2nnc(SCC(=O)Nc3nc4ccccc4s3)n12	-8	-0.3	19	3	0	-159
COc1ccc(N(CC(=O)N2CCOCC2)S(C)(=O)=O)c(OC)c1	-8	nt	nt	-4	0	-13
Cc1ccc[n+](CC(=O)Nc2ccc(C)c(C)c2)c1	-3	nt	nt	-6	-2	10
CCCCCCN1CC(O)=C(c2nc3ccccc3[nH]2)C1=N	6	-0.11	84*	0	-1	2
CNS(=O)(=O)c1ccc2nc(NC(=O)c3ccc(N4C(=O)CCC4=O)cc3)sc2c1	4	-0.3	-28	-2	0	6
CC(C)(C)c1ccc(Oc2ccc(N)cn2)cc1	-2	0.68	88*	-3	-5	-26
Oc1ccc(Cl)cc1-c1cc(-c2ccco2)[nH]n1	-12	0.75	44	3	3	6
COC(=O)N/N=C/c1cc(N=Nc2ccccc2)ccc1O	3	-0.082	28	-1	1	9
CC1=[N+](C)c2c(ccc3cccnc23)C1(C)C	-5	0.36	75*	nt	nt	-43
COc1ccc(C(C)=O)cc1COC(=O)c1c(C)noc1C	-16	0.17	-1	-1	-1	-4
O=C(CN(C1CCCCC1)C1CCCCC1)N1CCc2ccccc2C1	38	-0.62	87*	-1	-1	6
O=C(CCN1C(=O)/C(=C/c2cccc(Br)c2)SC1=S)Nc1cccnc1	-1	-0.62	87*	7	-1	2
Cc1cccc(N2CCN(S(=O)(=O)c3cccc4nonc34)CC2)c1C	10	-0.69	73*	-1	-2	6
Cc1ccccc1C(=O)c1c[nH]c(C(=O)N=CN(C)C)c1	0	0.71	2	-1	0	-2
SMILES	B2AR ag	Dynein cargo inh	CHOP inh	UPR XBP1 act	UPR CHOP act	p-CIP stab down
CCCCCOc1ccc(/C=c2\sc3nc(=O)c(-c4ccccc4)nn3c2=O)cc1OC	6	0.39	43	-3	1	-7
COc1ccc(Cl)cc1N1C(=NC(=O)C2CCCO2)SC2CS(=O)(=O)CC21 (stereo unspecified)	2	nt	nt	-3	2	-1
Cc1cccc(NC(=O)c2ccc3c(c2)C(=O)N(Cc2cccnc2)C3=O)c1C	-4	nt	nt	-4	0	0
COc1ccc(CCNC(=O)CN2CCN(c3cccc(C(F)(F)F)c3)CC2)cc1	-4	0.088	86*	-1	-2	-15
O=C1c2ccccc2C(=O)C12OC2c1ccc(Cl)cc1Cl (stereo unspecified)	3	-4.6*	88*	nt	nt	-1
CC(C)(Oc1ccc(Cl)cc1)C(=O)N1CCN(C(=O)c2ccco2)CC1	-5	nt	nt	3	0	-9
CCCN(CCC)S(=O)(=O)c1ccc(N2CCCC2=O)c([N+](=O)[O-])c1	-2	-0.39	10	2	2	7
Oc1ccccc1-c1nnc(COc2ccc(Cl)cc2Cl)o1	4	0.84	73*	4	3	-12
COc1ccc(-[n+]2c(C)cc(/C=C3\Sc4ccccc4N3C)cc2C)cc1	nt	-6.1	92*	2	29	-589
Cc1cc(CN(C)C(=O)CC2C(=O)NCCN2Cc2c(F)cccc2Cl)n[nH]1 (stereo unspecified)	3	-0.81	-7	-1	0	-11
N=C1Sc2ccccc2C2=NCCCN12	nt	nt	1	nt	nt	nt
O=C(Nc1c(C(=O)c2ccccc2)oc2ccccc12)c1cc(-c2ccccc2O)n[nH]1	-8	-0.16	90*	23	-1	-15
COc1ccc(-c2cc(-c3nc4ccccn4c3NCc3ccccc3)ccc2OC)cc1	66*	nt	nt	-10	-9	nt
O=C(N=Nc1c(O)[nH]c2ccccc12)Nc1ccccc1	-11	nt	nt	nt	nt	nt
CCOc1ccc(C2C([N+](=O)[O-])=C(C)N(C)C(=O)N2C)cc1OC (stereo unspecified)	1	-0.24	-3	2	-1	-10
COc1ccc(CCN(C(=O)C(F)(F)F)C(C(=O)NC2CCCC2)c2cccs2)cc1 (stereo unspecified)	-4	3.3	80*	-2	0	6
FC(F)(F)c1ccc(Cl)c(N/N=C/c2ccc(N3CCOCC3)s2)c1	3	0.44	8	-3	-1	-1
Cc1cc(Cl)ccc1OCC(=O)Nc1cccc(S(=O)(=O)N2CCCC2)c1	3	nt	nt	-2	2	nt
COc1ccc2c(c1)cc(C)c1nnc(SCC(=O)N(C)c3nc(-c4ccccc4)cs3)n12	-8	1.4	94*	0	-3	-3
CC(C)CC(=O)/C(=C/c1ccc(N(C)C)cc1)n1cncn1	-5	nt	nt	-1	0	-9
CCOC(=O)c1c(NC(=O)COc2cccc3c2CCN(C)C3=O)sc2c1CCC2	1	-0.0056	82*	-1	9	-1
O=C1CC(c2ccc(F)cc2)CC(O)=C1C=NCCN1CCNCC1 (stereo unspecified)	3	-0.2	-9	5	-1	nt
COc1ccc(CN(C(=S)Nc2ccccc2)C2CC(=O)N(c3ccc(Cl)cc3)C2=O)cc1 (stereo unspecified)	6	0.003	72*	-4	3	-4
